Source: PubChem BioAssay
RGS4 act = potentiators or activators of RGS4. HEK293 M3R/inducible RGS4, carbachol calcium flux Fluo4; stronger effect = lower value. B-score at 10 µM. 310,000 tested, 0.92% active. AID 463111;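 active means B-score of the integrated calcium signal more than 4 SD below the library mean, with starting fluorescence not abnormally high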;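 further: negative B-score means reduced calcium response which marks RGS4 activation or potentiation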
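System: HEK293 FlpIn-TREx cells, stable M3R, doxycycline-inducible RGS4. Timing: overnight RGS4 induction, 30 min dye load 37 °C, 20 min compound RT. Also added: carbachol, ECmax concentration. Measured by: Fluo4 fluorescence kinetic imaging of calcium. Evaluation: integrated calcium ratio converted to B score.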
Hep lipid drop = hepatic lipid droplet formation modulation; 240,000 tested, 0.4% active; AML12 mouse hepatocytes, oleate lipid droplets, BODIPY imaging; inhibition, % at 6.5 µM;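 active means lipid droplet intensity inhibited by at least 50%, with more than 500 cells counted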
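System: AML12 hepatocytes (mouse). Probe or stimulus: oleic acid at 100 µM to induce lipid droplet formation. Times: overnight treatment with compound plus oleate. Detection: Image-based BODIPY and DAPI two-channel analysis. Evaluation: percent inhibition of filter-corrected integrated lipid droplet intensity per well.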
RGS4 block = human RGS4 inhibition. 310,000 tested, 0.45% active. HEK293 M3R/RGS4 inducible, Fluo-4 calcium flux; stronger effect = higher value; triggered by carbachol at its EC20. B-score at 10 µM;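 active means B-score, a plate-corrected calcium signal, over three deviations above library mean, with baseline fluorescence within five deviations of library mean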;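 further: RGS4 expression induced by doxycycline in cells with stable M3 receptor; B-score is computed from the integrated fluorescence ratio over baseline after carbachol; higher B-score means a larger calcium signal and so more RGS4 inhibition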
Target sequence (P49798 whole entry, looked up): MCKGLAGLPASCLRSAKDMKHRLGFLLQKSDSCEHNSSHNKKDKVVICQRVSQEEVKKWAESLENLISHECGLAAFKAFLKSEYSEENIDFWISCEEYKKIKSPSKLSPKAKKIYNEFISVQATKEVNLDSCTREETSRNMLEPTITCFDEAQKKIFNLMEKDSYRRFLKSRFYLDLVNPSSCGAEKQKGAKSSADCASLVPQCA
MrgX1 PAM = allosterically activates human MrgX1 receptor signaling. Q96LB2. MrgX1-HEK293, Fluo-4 calcium flux, FDSS; stronger effect = higher value. B-score at 10 µM. 310,000 tested, 0.63% active. AID 588675;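 active means plate-corrected calcium response at least 3 library SD above typical, normal starting fluorescence, not activating the receptor alone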;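 further: compound read alongside a low EC10 to EC30 dose of BAM8-22 agonist; peak minus trough fluorescence over baseline measured at the second addition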
Target sequence (Q96LB2 whole entry, looked up): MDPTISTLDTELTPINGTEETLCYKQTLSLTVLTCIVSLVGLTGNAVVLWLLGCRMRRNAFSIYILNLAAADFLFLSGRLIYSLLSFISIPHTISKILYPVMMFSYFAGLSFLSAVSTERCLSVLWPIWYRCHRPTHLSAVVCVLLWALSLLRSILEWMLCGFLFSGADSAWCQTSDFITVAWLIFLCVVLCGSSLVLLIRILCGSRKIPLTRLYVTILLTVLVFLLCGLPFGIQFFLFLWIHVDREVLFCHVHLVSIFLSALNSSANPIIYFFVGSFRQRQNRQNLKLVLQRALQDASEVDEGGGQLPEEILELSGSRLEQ
MrgX1 antagonist = human MrgX1 receptor antagonism, primary screen; Q96LB2; MRGX1-HEK293 calcium flux, Fluo-4, BAM8-22 antagonism; stronger effect = lower value; B-score at 10 µM; 310,000 tested, 1.3% active; AID 588676;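 active means calcium-response B-score plate-corrected more than 3 library SD below zero, starting fluorescence within 5 deviations, no agonist response on first addition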;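 further: peak minus trough fluorescence over baseline after final BAM8-22 challenge near maximal dose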
MrgX1 ag = activates human MrgX1 receptor signaling; Q96LB2; MrgX1-HEK293 cells, Fluo-4 calcium fluorescence, agonist mode; stronger effect = higher value; B-score at 10 µM; 310,000 tested, 0.44% active;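 active means calcium response B-score plate-corrected fluorescence ratio at least 3 library SD, with starting fluorescence B-score inside 5 SD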
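System: HEK293 cells stably expressing human MrgX1 receptor; Dosing: test compound in the initial addition of three; Schedule: overnight plating, then 30 min 37 °C plus 30 min room-temperature dye loading; Detection: kinetic calcium dye fluorescence, Fluo-4 NW; Controls: per-plate positive and negative controls for Z′ factor.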
MrgX1 ag reconf = confirmation of human MrgX1 receptor agonists | activation, % at 10 µM | AID 602412 | shares compounds with MrgX1 ag | MrgX1-HEK293, Fluo-4 calcium fluorescence, FDSS | 600 tested, 78% active;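 active means calcium signal rise, corrected for plate position, at least 3 library SD high, with starting brightness within 5 such deviations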
HEK293 Ca flux = activity in parental HEK293 cells lacking MrgX1; shares compounds with MrgX1 antagonist; 4,000 tested, 2% active; fluorescence ratio F(max-min)/F0 at 10 µM; Fluo-4 calcium fluorescence, FDSS;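 active means duplicate-averaged calcium fluorescence ratio at least three times the standard deviation of buffer wells, a nonspecific response in parental cells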
HEK293 Ca counter = counter-screen for MrgX1 allosteric activators: effect in parental HEK293 cells; shares compounds with MrgX1 antagonist; parental HEK293 calcium flux, Fluo-4 fluorescence ratio; stronger effect = higher value; fluorescence ratio F(max-min)/F0 at 10 µM; 4,000 tested, 0.4% active; AID 624114;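 active means calcium fluorescence ratio, averaged over duplicates, at least 3 SD of the buffer-well ratio, meaning a nonspecific response in receptor-free cells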;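 further: untransfected parental HEK293 lacking MrgX1 used as counterscreen for MrgX1 allosteric activators; fluorescence change taken during the second addition on a kinetic imager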
HEK293 Ca cntr2 = activity in parental HEK293 cells lacking MrgX1 receptor. Fluo-4 calcium fluorescence (FDSS); stronger effect = higher value. 4,000 tested, 8.7% active. shares compounds with MrgX1 antagonist. fluorescence ratio F(max-min)/F0 at 10 µM. AID 624115;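 active means calcium fluorescence ratio at least three times the spread of buffer wells, meaning a non-specific response in parental cells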
The depositor's hits bear a star; i = inactive; nt = no result given. An excerpt weighted towards active compounds, which were near 3.8% of everything screened.

SMILES	RGS4 act	Hep lipid drop	RGS4 block	MrgX1 PAM	MrgX1 antagonist	MrgX1 ag	MrgX1 ag reconf	HEK293 Ca flux	HEK293 Ca counter	HEK293 Ca cntr2
CCc1cc(=S)n2c([nH]c3ccccc32)c1C#N	i	-3	i	i	i	43*	284%*	i	i	93*
CCOC(=O)c1c(NC(=O)c2ccccc2C(=O)O)sc2c1CCCC2	i	0	i	i	i	34*	192%*	i	i	i
Cc1cc(C2(c3ccc(O)c(C)c3)C(=O)Nc3ccccc32)ccc1O	i	nt	i	i	i	i	nt	nt	nt	nt
CCc1nnc(NC(=O)[C@@H](NC(=O)c2cccc(S(=O)(=O)N3CCOCC3)c2)C(C)C)s1	i	nt	i	i	i	i	nt	nt	nt	nt
OCCn1nc(-c2ccccc2)cc1-c1ccccc1	i	-13	i	i	i	32*	i	i	i	i
Cc1c(/C=N\NC(=O)C2COc3ccc(C(C)(C)C)cc3O2)c2ccccc2n1C (stereo not drawn)	i	2	i	i	i	i	nt	nt	nt	nt
CC(=Nc1ccccc1)c1sc2ccccc2c1O	i	8	i	i	i	61*	376%*	i	i	100*
COc1ccc(C2CC(c3ccccc3)=NN2C(=O)COC(=O)C2CC2)cc1 (stereo not drawn)	i	16	i	i	i	i	nt	nt	nt	nt
COc1cccc(-c2nc(CCl)cs2)c1OC	i	7	i	i	i	i	nt	nt	nt	nt
COc1cc(C(=O)NNC(=S)NC(=O)c2ccccc2C)cc(OC)c1OC	i	-7	i	i	i	120*	362%*	i	i	89*
COc1ccccc1C(=O)NNC(=S)NC(=O)c1cc(OC)c(OC)c(OC)c1	i	-8	i	i	i	101*	453%*	i	i	93*
CC(C)c1ccc(NC2(C#N)C(=O)Nc3ccccc32)cc1 (stereo not drawn)	i	nt	i	i	i	39*	191%*	i	i	49*
Cc1cc(C(=O)COC(=O)Cc2n[nH]c(=O)c3ccccc23)c(C)n1-c1cccc(C(F)(F)F)c1	i	-6	i	i	i	i	nt	nt	nt	nt
CC(=O)c1ccc(N2CCN(S(=O)(=O)c3ccc4c(c3)NC(=O)CO4)CC2)cc1	i	-15	i	i	i	i	nt	nt	nt	nt
CCCOc1cccc(NC(=O)OC2CCN(C)CC2)c1	i	10	i	i	i	i	nt	nt	nt	nt
COc1ccccc1NC(=O)NC(=O)c1ccccc1	i	-19	i	i	i	i	nt	nt	nt	nt
Cc1cc(C)nc(SCC(=O)N2CCCCC2)n1	i	nt	i	i	i	i	nt	nt	nt	nt
CCCc1nc2ccccc2c(=O)n1/N=C/c1c(C)[nH]n(-c2ccc(C)cc2)c1=O	i	nt	i	i	i	78*	320%*	i	i	91*
CCc1[nH]nc2c1C(c1ccc(Br)s1)C(C#N)=C(N)O2 (stereo not drawn)	nt	0	nt	i	i	48*	146%*	i	i	i
O=C1Nc2ccccc2C(=O)C1(Cl)Cc1ccccc1 (stereo not drawn)	i	nt	i	i	i	32*	199%*	i	i	i
CC1CCN(C(=O)c2cc3nc(-c4ccccc4)cc(-c4ccccc4)n3n2)CC1	i	-2	i	i	i	i	nt	nt	nt	nt
CCN(CC)c1ncnc2c1[nH]c1ccccc12	i	-2	i	i	i	28*	125%*	i	i	i
O=C(NC(=S)NNC(=O)c1cccs1)c1ccc(Br)o1	i	-2	i	i	i	100*	710%*	i	i	137*
CCCc1[nH]n(-c2nc3ccccc3s2)c(=O)c1C=NCC(C)C	i	1	i	i	i	29*	227%*	i	i	59*
Cc1nc2ccc3nc(NC(=O)c4ccc5c(c4)OCCO5)sc3c2s1	i	nt	i	i	i	i	nt	nt	nt	nt
SMILES	RGS4 act	Hep lipid drop	RGS4 block	MrgX1 PAM	MrgX1 antagonist	MrgX1 ag	MrgX1 ag reconf	HEK293 Ca flux	HEK293 Ca counter	HEK293 Ca cntr2
Cc1cccc2c1N(CCCOc1ccccc1)C(=O)C2=O	i	nt	i	i	i	35*	251%*	i	i	50*
O=C(CCCN1Cc2ccccc2C1)c1ccc(F)cc1	i	nt	i	i	i	38*	145%*	i	i	i
CCN(CC)S(=O)(=O)c1ccc(N2CCCCC2)c(NC(=O)c2ccncc2)c1	i	5	i	i	i	i	nt	nt	nt	nt
CCOC(=O)c1ccc2c(c1)NCc1cccc(OC)c1O2	i	5	i	i	i	28*	i	i	i	i
O=C(O)CSc1ncnc2scc(-c3ccccc3)c12	i	-9	i	i	i	i	nt	nt	nt	nt
CC(=O)Nc1ccc(-c2ccc(NC(C)=O)cc2)cc1	i	8	i	i	i	i	nt	nt	nt	nt
Cc1ccc(CNC(=O)c2ccc(Cl)c(S(N)(=O)=O)c2)n1C	i	-4	i	i	i	71*	283%*	i	i	i
COc1cc(/C=C2\SC(=S)N(NS(=O)(=O)c3ccccc3)C2=O)ccc1O	i	-17	i	i	i	87*	375%*	i	i	99*
Cn1c(=O)c2[nH]c(C3CCCC3)nc2n(C)c1=O	i	nt	i	i	i	36*	i	i	i	i
CC(C)c1ccc(S(=O)(=O)/N=C2\C=C(NS(=O)(=O)c3ccccc3)C(=O)c3ccccc32)cc1	-11*	-8	i	i	i	30*	i	i	i	i
N#Cc1ccccc1CCN1C(=O)c2ccccc2C1=O	i	9	i	i	i	i	nt	nt	nt	nt
CCn1cc([N+](=O)[O-])c(C(=O)N2N=C(c3ccccc3)CC2c2ccc([N+](=O)[O-])cc2)n1 (stereo not drawn)	i	-5	i	i	i	i	nt	nt	nt	nt
